B1: Clone 1A: 3xFLAG-tagged human aldolase C aa 1-100, 15 kDa (protein, UniProt P09972 1-100, looked up, fragment)
chain: MPHSYPALSAEQKKELSDIALRIVAPGKGILAADESVGSMAKRLSQIGVENTEENRRLYRQVLFSADDRVKKCIGGVIFFHETLYQKDDNGVPFVRTIQD
modifications: 3xFLAG tag
B2: Clone 1: 3xFLAG-tagged human aldolase C aa 1-210, 26 kDa (protein, UniProt P09972 1-210, looked up, fragment)
chain: MPHSYPALSAEQKKELSDIALRIVAPGKGILAADESVGSMAKRLSQIGVENTEENRRLYRQVLFSADDRVKKCIGGVIFFHETLYQKDDNGVPFVRTIQDKGIVVGIKVDKGVVPLAGTDGETTTQGLDGLSERCAQYKKDGADFAKWRCVLKISERTPSALAILENANVLARYASICQQNGIVPIVEPEILPDGDHDLKRCQYVTEKVL
modifications: 3xFLAG tag
B3: full-length: 3xFLAG-tagged human aldolase C aa 1-364, 43 kDa (protein, UniProt P09972 1-364, looked up)
chain: MPHSYPALSAEQKKELSDIALRIVAPGKGILAADESVGSMAKRLSQIGVENTEENRRLYRQVLFSADDRVKKCIGGVIFFHETLYQKDDNGVPFVRTIQDKGIVVGIKVDKGVVPLAGTDGETTTQGLDGLSERCAQYKKDGADFAKWRCVLKISERTPSALAILENANVLARYASICQQNGIVPIVEPEILPDGDHDLKRCQYVTEKVLAAVYKALSDHHVYLEGTLLKPNMVTPGHACPIKYTPEEIAMATVTALRRTVPPAVPGVTFLSGGQSEEEASFNLNAINRCPLPRPWALTFSYGRALQASALNAWRGQRDNAGAATEEFIKRAEVNGLAAQGKYEGSGEDGGAAAQSLYIANHAY
modifications: full-length 3xFLAG tag
B4: Clone 2: 3xFLAG-tagged human aldolase C aa 101-300, 25 kDa (protein, UniProt P09972 101-300, looked up, fragment)
chain: KGIVVGIKVDKGVVPLAGTDGETTTQGLDGLSERCAQYKKDGADFAKWRCVLKISERTPSALAILENANVLARYASICQQNGIVPIVEPEILPDGDHDLKRCQYVTEKVLAAVYKALSDHHVYLEGTLLKPNMVTPGHACPIKYTPEEIAMATVTALRRTVPPAVPGVTFLSGGQSEEEASFNLNAINRCPLPRPWALTF
modifications: 3xFLAG tag
B5: Clone 1B: 3xFLAG-tagged human aldolase C aa 101-210, 16 kDa (protein, UniProt P09972 101-210, looked up, fragment)
chain: KGIVVGIKVDKGVVPLAGTDGETTTQGLDGLSERCAQYKKDGADFAKWRCVLKISERTPSALAILENANVLARYASICQQNGIVPIVEPEILPDGDHDLKRCQYVTEKVL
modifications: 3xFLAG tag

Tested on: 9F mAb
Assay: Immunoblot of 3xFLAG-tagged aldolase C fragments in Neuro2a lysates with 9F mAb
Format: binding, mouse
Settings: Neuro2a total protein lysates; 15% SDS-PAGE; 9F 1:1000; ECL
Outline: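 Neuro2a cells were plated without antibiotics to reach 70–90% confluence, transfected with lipofectamine 2000, given fresh medium at 6h and grown 48h at 37 °C. Lysis was 30 min on ice in 50mM Tris-HCl pH 7.5, 150mM NaCl, 0.1% Triton X-100 and 0.5 mM PMSF, cleared at 16000xg. Blots went onto nitrocellulose, blocked 1h in 5% milk/T-PBS. Primary 1h RT or overnight 4 °C; HRP anti-mouse 1:5000, 45min. α-tubulin loading control.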

| Molecule | recognition of 3xFLAG-tagged aldolase C fragment by 9F mAb |
| --- | --- |
| B1 | detected |
| B2 | recognized |
| B3 | recognized |
| B4 | absence of ECL signal |
| B5 | detected Clone 1A (15kDa) but not Clone 1B |

From PMC4011915 (mAbs, 2014)
